Test results published in ChEMBL document CHEMBL4622976, “Development of pH/Glutathione-Responsive Theranostic Agents Activated by Glutathione S-Transferase π for Human Colon Cancer” (J Med Chem, 2020).

Experiments:
[1] = Toxicity in ICR mouse assessed as induction of abnormality in general activity behavior at 240 mg/kg, ip for 14 days; format: organism-based; settings: in vivo, 336 h
Summary of the method: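 Female ICR mice (n = 10 per group) given a single intraperitoneal dose at 240.0, 300.0, 375.0, 468.8 or 585.9 mg/kg, or vehicle. Deaths recorded at 1 h, 4 h and daily through day 14. Body weight, drinking, eating and activity observed for abnormality; LD50 derived from mortality.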

[2] = Drug localization in tumor of intra-operative mouse xenografted with human HT-29/Luc cells at 40 mg/kg, iv measured over 7 hrs post dose by fluorescence imaging assay; format: ADME, organism-based, Neoplasm; settings: in vivo
[3] = tested on: HT-29; experiment: Induction of autophagy in human HT-29 cells assessed as increase in Beclin-1 protein level incubated for 72 hrs by Western blot analysis; format: functional, cell-based
Summary of the method: (§1)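 HT29 cells (1.5×10^5/mL) were treated for 72 h and lysed. Lysate (0.05 mg/lane) was run on 12% SDS-PAGE and transferred to nitrocellulose. After blocking in 5% non-fat milk, blots were probed for Bax, Bcl-2, cleaved caspase-3, cleaved PARP, LC3, p62 and beclin-1. Levels were normalised to β-actin, and means ± SD taken from three independent assays.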

[4] = Toxicity in ICR mouse assessed as induction of animal death at 240 to 375 mg/kg, ip measured after 1 day; format: organism-based; settings: in vivo, 24 h
Summary of the method: (§2)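 Female ICR mice, randomised, n = 10 per group. Single intraperitoneal dose of 240.0, 300.0, 375.0, 468.8 or 585.9 mg/kg, or vehicle. Deaths recorded at 1 h, 4 h, days 1–4 and days 5–14. Body weight, drinking, eating and activity observed over 14 days. Survival percentage taken on day 14; LD50 derived from the dose–mortality data.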

[5] = Cytotoxicity against human CCD-841 cells by MTT assay; format: cell-based
Summary of the method: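 MTT assay. Cells were grown in DMEM/RPMI 1640 with 10% FBS, penicillin and streptomycin at 37 °C under 5% CO2. After a PBS wash, cells got 0.5 mg/mL MTT for 3 h at 37 °C. Formazan was dissolved in DMSO and absorbance read at 570 nm. Inhibition was expressed as a percentage and IC50 calculated. Means ± SD come from three separate experiments.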

[6] = Drug metabolism assessed as GSTpi (unknown origin) mediated compound fluorescence activation at 1 uM in presence of 1 mM Na+ by HPLC analysis; format: ADME; settings: human
Summary of the method: (§3)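 Selectivity test: compound (1 µM) with catalytic GSTπ and each analyte in water with 1% (v/v) DMSO at pH 4.0, 37 °C for 0.5 h. Analytes were cations at 1 mM; amino acids, vitamin C, Na2S and GSH at 100 µM. Readout was fluorescence emission spectra (excitation 440 nm, recorded 450–650 nm).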

[7] = Toxicity in ICR mouse assessed as induction of animal death at 240 to 300 mg/kg, ip measured after 2 days; format: organism-based; settings: in vivo, 48 h; summary of the method: as §2
[8] = tested on: HT-29; experiment: Induction of apoptosis in human HT-29 cells assessed as increase in cleaved caspase-3 protein level incubated for 72 hrs by Western blot analysis; format: functional, cell-based; summary of the method: as §1
[9] = Toxicity in ICR mouse assessed as induction of animal death at 240 to 585.9 mg/kg, ip measured after 1 hr; format: organism-based; settings: in vivo; summary of the method: as §2
[10] = Drug metabolism assessed as GSTpi (unknown origin) mediated compound fluorescence activation at 1 uM in presence of 100 uM glutamate by HPLC analysis; format: ADME; settings: human; summary of the method: as §3
[11] = Drug metabolism assessed as GSTpi (unknown origin) mediated compound fluorescence activation at 1 uM in presence of 1 mM Cu2+ by HPLC analysis; format: ADME; settings: human; summary of the method: as §3
[12] = Drug uptake in lysosome of human CCD-841 cells at 1 uM incubated for 60 mins by Lyso-tracker based confocal fluorescence microscopy; format: ADME; settings: 1 h
Summary of the method: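 HT29 and CCD841 cells were seeded at 2×10^5 in glass-bottom dishes. They were co-incubated in DMEM with compound (1 µM) and LysoTracker Red DND-99 (1 µM). Confocal imaging used a 40× water objective. Compound channel: 405 nm laser, 480–530 nm filter. LysoTracker channel: 561 nm laser, 580–630 nm filter.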

[13] = Drug metabolism assessed as GSTpi (unknown origin) mediated compound fluorescence activation at 1 uM in presence of 100 uM vitamin C by HPLC analysis; format: ADME; settings: human; summary of the method: as §3
[14] = Drug metabolism assessed as GSTpi (unknown origin) mediated 1-(3,4,5-trimethoxyphenyl)-9H-pyrido[3,4-b]indol-3-amine formation at 40 uM in presence of 0.8 mM GSH by HPLC analysis; format: ADME; settings: human
Summary of the method: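 HPLC measurement of amine release after incubating compound (40 µM) with GSH (0.8 mM) and GSTπ or GSTα at 0.03 µg/ml.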

[15] = Drug localization in tumor of intra-operative mouse xenografted with human HT-29/Luc cells at 40 mg/kg, iv measured after 1 hrs post dose by fluorescence imaging assay; format: ADME, organism-based, Neoplasm; settings: in vivo
Summary of the method: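 Mice carrying subcutaneous HT29 tumours (1×10^6 cells, grown 3–4 weeks) received 40 mg/kg iv. They were imaged under 1% pentobarbital at 0, 1, 2, 4, 8 and 24 h post-injection (465 nm excitation filter, GFP emission filter). Excised tumours and major organs were then imaged ex vivo.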

[16] = Toxicity in ip dosed ICR mouse for 14 days; format: organism-based; settings: in vivo; summary of the method: as §2
[17] = Drug metabolism assessed as GSTpi (unknown origin) mediated compound fluorescence activation at 1 uM in presence of 100 uM Na2S by HPLC analysis; format: ADME; settings: human; summary of the method: as §3

Compound: COc1cc(-c2nc(NC(=O)OCC3=CCCCC3=O)cc3c2[nH]c2ccccc23)cc(OC)c1OC
- Activity [1]: Non-Toxic
- Drug uptake [2]: Active
- Activity [3]: Dose-dependent effect
- Activity [4]: Non-Toxic
- IC50 [5]: 23.4 µM
- Drug metabolism [6]: Metabolite_Notdetected
- Activity [7]: Non-Toxic
- Activity [8]: Dose-dependent effect
- Activity [9]: Non-Toxic
- Drug metabolism [10]: Metabolite_Notdetected
- Drug metabolism [11]: Metabolite_Notdetected
- Drug uptake [12]: Not Active
- Drug metabolism [13]: Metabolite_Notdetected
- Drug metabolism [14]: Metabolite_Detected
- Drug uptake [15]: Active
- LD50 at 336 h [16]: 475 mg/kg
- Drug metabolism [17]: Metabolite_Notdetected
